Active and inactive are the calls of the source. No cut-off for these calls is given here.
Assays:
[1] = molecular target: T1, Prostaglandin D2 receptor 2 (Homo sapiens, UniProt Q9Y5Y4); assay: Displacement of [3H]-PGD2 from human CRTH2 receptor expressed in human HEK293 cells by scintillation counter in presence of 50% human plasma; assay type: cell-based
T1 sequence (Q9Y5Y4 whole entry): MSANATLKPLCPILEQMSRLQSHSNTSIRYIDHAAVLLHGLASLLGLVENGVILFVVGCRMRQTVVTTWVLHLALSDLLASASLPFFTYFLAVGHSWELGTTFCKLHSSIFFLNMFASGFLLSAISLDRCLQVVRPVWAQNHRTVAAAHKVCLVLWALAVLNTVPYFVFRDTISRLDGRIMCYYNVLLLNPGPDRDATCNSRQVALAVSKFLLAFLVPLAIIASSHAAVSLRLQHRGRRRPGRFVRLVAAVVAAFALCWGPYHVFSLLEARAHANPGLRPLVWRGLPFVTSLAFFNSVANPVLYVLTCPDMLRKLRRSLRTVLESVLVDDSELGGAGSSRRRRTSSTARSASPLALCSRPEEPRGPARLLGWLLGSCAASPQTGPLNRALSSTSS

[2] = molecular target: T2, Prostaglandin D2 receptor (Homo sapiens, UniProt Q13258); assay: Displacement of [3H]-PGD2 from human Prostanoid DP receptor expressed in human HEK293 cells by scintillation counter in presence of 0.5% bovine serum albumin; assay type: cell-based
T2 sequence (Q13258 whole entry): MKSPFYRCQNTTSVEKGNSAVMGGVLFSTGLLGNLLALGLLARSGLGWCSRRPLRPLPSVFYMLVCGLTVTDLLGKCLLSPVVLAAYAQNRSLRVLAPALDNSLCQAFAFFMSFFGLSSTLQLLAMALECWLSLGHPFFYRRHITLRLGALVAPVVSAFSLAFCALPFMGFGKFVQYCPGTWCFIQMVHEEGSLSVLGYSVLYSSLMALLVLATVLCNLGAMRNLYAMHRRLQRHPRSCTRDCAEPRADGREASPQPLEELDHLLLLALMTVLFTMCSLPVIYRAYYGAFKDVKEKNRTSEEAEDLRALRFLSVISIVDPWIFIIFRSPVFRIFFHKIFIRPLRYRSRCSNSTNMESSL
How it was run: (§1)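 [3H]-PGD2 incubated with HEK-293 cells stably expressing human DP, with increasing compound concentrations; binding buffer held 0.5% BSA or 50% human plasma. Means of three experiments, standard deviation ±30%.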

[3] = molecular target: T1, Prostaglandin D2 receptor 2; assay: Displacement of [3H]-PGD2 from human CRTH2 receptor expressed in human HEK293 cells by scintillation counter in presence of 0.5% bovine serum albumin; assay type: cell-based
[4] = molecular target: T2, Prostaglandin D2 receptor; assay: Displacement of [3H]-PGD2 from human Prostanoid DP receptor expressed in human HEK293 cells by scintillation counter in presence of 50% human plasma; assay type: cell-based; how it was run: as §1
[5] = Plasma concentration in guinea pig at 3 mg/kg, sc after 4 hrs; assay type: ADME, organism-based, Cavia porcellus; parameters: dose 3 mg/kg, route subcutaneous
How it was run: (§2)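 Guinea pig plasma drug levels taken 4 h after sc dosing, in the PGD2 aerosol airway-constriction study; n = 4 animals per group.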

[6] = Volume of distribution at steady state in rat; assay type: ADME, organism-based; conditions: in vivo, read-out: Vdss
[7] = Volume of distribution at steady state in cynomolgus monkey; assay type: ADME, organism-based, Macaca fascicularis; conditions: in vivo, read-out: Vdss
[8] = Inhibition of CYP450; assay type: ADME
[9] = test system: Cavia porcellus; assay: Inhibition of PGD2-induced airway constriction in guinea pig model at 0.1 to 10 mg/kg, sc administered 4 hrs prior to aerosolized PGD2 challenge; assay type: functional, organism-based
How it was run: (§3)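 Guinea pigs dosed sc 4 h before exposure to aerosolized PGD2 (0.6 mg/mL). Airway resistance recorded as Penh (enhanced pause) in response to the challenge. n = 4 animals per group.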

[10] = Mean residence time in cynomolgus monkey; assay type: ADME, organism-based, Macaca fascicularis; conditions: in vivo
[11] = Plasma concentration in guinea pig at 0.3 mg/kg, sc after 4 hrs; assay type: ADME, organism-based, Cavia porcellus; parameters: dose 0.3 mg/kg, route subcutaneous; how it was run: as §2
[12] = Clearance in dog at 0.5 mg/kg, iv; assay type: ADME, organism-based, Canis lupus familiaris; parameters: dose 0.5 mg/kg, route intravenous; conditions: in vivo
[13] = Plasma concentration in guinea pig at 10 mg/kg, sc after 4 hrs; assay type: ADME, organism-based, Cavia porcellus; parameters: dose 10 mg/kg, route subcutaneous; how it was run: as §2
[14] = Plasma concentration in guinea pig at 0.1 mg/kg, sc after 4 hrs; assay type: ADME, organism-based, Cavia porcellus; parameters: dose 0.1 mg/kg, route subcutaneous; how it was run: as §2
[15] = Mean residence time in rat; assay type: ADME, organism-based; conditions: in vivo
[16] = Clearance in rat at 0.5 mg/kg, iv; assay type: ADME, organism-based; parameters: dose 0.5 mg/kg, route intravenous; conditions: in vivo
[17] = Plasma concentration in guinea pig at 1 mg/kg, sc after 4 hrs; assay type: ADME, organism-based, Cavia porcellus; parameters: dose 1 mg/kg, route subcutaneous; how it was run: as §2
[18] = Clearance in cynomolgus monkey at 0.5 mg/kg, iv; assay type: ADME, organism-based, Macaca fascicularis; parameters: dose 0.5 mg/kg, route intravenous; conditions: in vivo
[19] = Oral bioavailability in rat at 2 mg/kg; assay type: ADME, organism-based; conditions: in vivo
[20] = Antagonist activity at guinea pig Prostanoid DP receptor in whole blood by cAMP assay; assay type: functional; conditions: Cavia porcellus
[21] = Volume of distribution at steady state in dog; assay type: ADME, organism-based, Canis lupus familiaris; conditions: in vivo, read-out: Vdss
[22] = Oral bioavailability in cynomolgus monkey at 2 mg/kg; assay type: ADME, organism-based, Macaca fascicularis; conditions: in vivo
[23] = Mean residence time in dog; assay type: ADME, organism-based, Canis lupus familiaris; conditions: in vivo
[24] = Oral bioavailability in dog at 2 mg/kg; assay type: ADME, organism-based, Canis lupus familiaris; conditions: in vivo
[25] = test system: Cavia porcellus; assay: Inhibition of PGD2-induced airway constriction in guinea pig model at 0.3 to 10 mg/kg, sc administered 4 hrs prior to aerosolized PGD2 challenge; assay type: functional, organism-based; how it was run: as §3

## CC(C)(C)NC(=O)c1ccc(Oc2ccc(CC(=O)O)cc2Cl)c(NS(=O)(=O)c2ccc(Cl)cc2Cl)c1
[1]
  IC50: 0.012 µM
[2]
  IC50: 0.015 µM
[3]
  IC50: 0.005 µM
[4]
  IC50: 0.23 µM

## CCCCNC(=O)c1ccc(Oc2ccc(CC(=O)O)cc2OC)c(NS(=O)(=O)c2cc(Cl)cc(Cl)c2)c1
[2]
  IC50: 0.93 µM
[4]
  IC50: > 10 µM

## O=C(O)Cc1ccc(Oc2ccc(C(=O)NC3CCC3)cc2NS(=O)(=O)c2ccc(Cl)cc2Cl)c(Cl)c1
[1]
  IC50: 0.019 µM
[2]
  IC50: 0.009 µM
[3]
  IC50: 0.005 µM
[4]
  IC50: 0.21 µM

## CC(C)(C)NC(=O)c1ccc(Oc2ccc(CC(=O)O)cc2Cl)c(NS(=O)(=O)c2ccc(Cl)cc2)c1
[1]
  IC50: 0.015 µM
[2]
  IC50: 0.046 µM
[3]
  IC50: 0.009 µM
[4]
  IC50: 0.45 µM

## CCCCNC(=O)c1ccc(Oc2ccc(CC(=O)O)cc2C#N)c(NS(=O)(=O)c2ccc(Cl)cc2Cl)c1
[1]
  IC50: 0.21 µM
[2]
  IC50: 0.31 µM
[3]
  IC50: 0.018 µM

## COc1cc(CC(=O)O)ccc1Oc1ccc(C(=O)NC2CCC2)cc1NS(=O)(=O)c1ccc(C(F)(F)F)cc1Cl
[1]
  IC50: 0.013 µM
[2]
  IC50: 0.013 µM
[3]
  IC50: 0.004 µM
[4]
  IC50: 0.045 µM

## CC(C)(C)NC(=O)c1ccc(Oc2cc(F)c(CC(=O)O)cc2Cl)c(NS(=O)(=O)c2ccc(C3CC3)cc2Cl)c1 [VIDUPIPRANT]
[5]
  concentration at 4 h: 222 nM
[6]
  Vd: 0.71 L/kg
[7]
  Vd: 0.97 L/kg
[8]
  inhibition (INH): Not Active
[9]
  inhibition: Active
[2]
  IC50: 0.004 µM
[10]
  MRT: 1 h
[11]
  concentration at 4 h: 40 nM
[12]
  clearance: 15 mL/min/kg
[13]
  concentration at 4 h: 1400 nM
[14]
  concentration at 4 h: 32 nM
[15]
  MRT: 3.9 h
[16]
  clearance: 3.17 mL/min/kg
[17]
  concentration at 4 h: 77 nM
[4]
  IC50: 0.035 µM
[18]
  clearance: 16 mL/min/kg
[19]
  bioavailability: 87%
[20]
  Kb: 0.005 µM
[21]
  Vd: 2.72 L/kg
[22]
  bioavailability: 79%
[23]
  MRT: 3 h
[24]
  bioavailability: 100%

## CCCCNC(=O)c1ccc(Oc2ccc(CC(=O)O)cc2C)c(NS(=O)(=O)c2ccc(Cl)cc2Cl)c1
[1]
  IC50: 0.026 µM
[2]
  IC50: 0.006 µM
[3]
  IC50: 0.003 µM
[4]
  IC50: 0.23 µM

## O=C(O)Cc1cc(F)c(Oc2ccc(C(=O)NC3CCC3)cc2NS(=O)(=O)c2ccc(OC(F)(F)F)cc2Cl)cc1F
[1]
  IC50: 0.053 µM
[2]
  IC50: 0.02 µM
[3]
  IC50: 0.025 µM
[4]
  IC50: 0.042 µM

## CCCCNC(=O)c1ccc(Oc2ccc(CC(=O)O)cc2OC)c(NS(=O)(=O)c2c(Cl)cccc2Cl)c1
[2]
  IC50: > 10 µM

## O=C(O)Cc1ccc(Oc2ccc(C(=O)NC3CC3)cc2NS(=O)(=O)c2ccc(Cl)cc2Cl)c(Cl)c1
[1]
  IC50: 0.025 µM
[2]
  IC50: 0.014 µM
[3]
  IC50: 0.007 µM
[4]
  IC50: 0.22 µM

## O=C(O)Cc1cc(Cl)c(Oc2ccc(C(=O)NC3CCC3)cc2NS(=O)(=O)c2ccc(OC(F)(F)F)cc2Cl)cc1F
[1]
  IC50: 0.008 µM
[2]
  IC50: 0.01 µM
[3]
  IC50: 0.005 µM
[4]
  IC50: 0.019 µM

## CCCCNC(=O)c1ccc(Oc2ccc(CC(=O)O)cc2OC)c(NS(=O)(=O)c2ccc(Cl)cc2Cl)c1
[5]
  concentration at 4 h: 688 nM
[11]
  concentration at 4 h: 117 nM
[13]
  concentration at 4 h: 939 nM
[25]
  inhibition: Active
[17]
  concentration at 4 h: 152 nM
[20]
  Kb: 0.082 µM

## CCCCNC(=O)c1ccc(Oc2ccc(CC(=O)O)cc2F)c(NS(=O)(=O)c2ccc(Cl)cc2Cl)c1
[1]
  IC50: 0.11 µM
[2]
  IC50: 0.03 µM
[3]
  IC50: 0.007 µM
[4]
  IC50: 0.44 µM

## CC(C)(C)NC(=O)c1ccc(Oc2cc(F)c(CC(=O)O)cc2Cl)c(NS(=O)(=O)c2ccc(OC(F)(F)F)cc2Cl)c1
[1]
  IC50: 0.019 µM
[2]
  IC50: 0.014 µM
[3]
  IC50: 0.009 µM

## O=C(O)Cc1cc(F)c(Oc2ccc(C(=O)NC3CCC3)cc2NS(=O)(=O)c2ccc(C(F)(F)F)cc2Cl)cc1F
[1]
  IC50: 0.041 µM
[2]
  IC50: 0.009 µM
[3]
  IC50: 0.013 µM
[4]
  IC50: 0.022 µM

## CCCCNC(=O)c1ccc(Oc2ccc(CC(=O)O)cc2Cl)c(NS(=O)(=O)c2ccc(Cl)cc2Cl)c1
[1]
  IC50: 0.09 µM
[2]
  IC50: 0.008 µM
[3]
  IC50: 0.006 µM
[4]
  IC50: 1.33 µM

## CCCCNC(=O)c1ccc(Oc2ccc(CC(=O)O)cc2OC)c(NS(=O)(=O)c2cc(Cl)ccc2Cl)c1
[2]
  IC50: 0.05 µM
[4]
  IC50: 3.64 µM

## COc1cc(CC(=O)O)ccc1Oc1ccc(C(=O)NC2CC2)cc1NS(=O)(=O)c1ccc(Cl)cc1Cl
[4]
  IC50: 1.03 µM

## CCCCNC(=O)c1ccc(Oc2ccc(CC(=O)O)cc2OC)c(NS(=O)(=O)c2cccc(Cl)c2Cl)c1
[2]
  IC50: 0.52 µM
[4]
  IC50: 2.34 µM

## CCCCNC(=O)c1ccc(Oc2ccc(CC(=O)O)cc2OC)c(NS(=O)(=O)c2ccc(Cl)c(Cl)c2)c1
[2]
  IC50: 0.021 µM
[4]
  IC50: 0.12 µM

## CCCCNC(=O)c1ccc(Oc2cc(F)c(CC(=O)O)cc2F)c(NS(=O)(=O)c2ccc(Cl)cc2Cl)c1
[2]
  IC50: 0.007 µM
[4]
  IC50: 0.6 µM

## CCCCNC(=O)c1ccc(Oc2ccc(CC(=O)O)cc2OC)c(NS(=O)(=O)c2ccc(C(F)(F)F)cc2Cl)c1
[2]
  IC50: 0.021 µM
[4]
  IC50: 0.19 µM

## O=C(O)Cc1ccc(Oc2ccc(C(=O)NC3CCC3)cc2NS(=O)(=O)c2ccc(Cl)cc2)c(Cl)c1
[1]
  IC50: 0.012 µM
[2]
  IC50: 0.016 µM
[3]
  IC50: 0.006 µM
[4]
  IC50: 0.085 µM

Reference: ChEMBL document CHEMBL1949635, “Discovery of AMG 853, a CRTH2 and DP Dual Antagonist” (ACS Med Chem Lett, 2011)
